Data: ChEMBL document CHEMBL1932986, “Synthesis and in vitro antimycobacterial activity of compounds derived from (R)- and (S)-2-amino-1-butanol - The crucial role of the configuration” (Eur J Med Chem, 2012)
Values after ≈ are worked out from the molar mass of the structure shown. Active and inactive are the calls of the source. No cut-off for these calls is given here.

Tests used:
Priestia megaterium [1] = experiment: Antibacterial activity against Bacillus megaterium NRRL 1353895 at 50 mg/ml after 24 hrs by agar diffusion test; type: functional; conditions: NRRL 1353895, 24 h, read-out: DIZ
Outline: (§1)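 Agar diffusion: wells in agar filled with […] DMSO solution of compound at various concentrations; diameter of clear zone around application point measured. Bacteria grown 24 h at 37 °C on nutrient agar. Compounds first screened at 50 mg/ml; those active then tested at lower concentrations. Bracketed value = lowest concentration (mg/ml) giving zone >11 mm, reported only if activity retained at ≤1.25 mg/ml.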

Candida tropicalis [2] = experiment: Antifungal activity against Candida tropicalis ATCC 20336 assessed as concentration required to produce >11 mm of zone of inhibition after 72 hrs by agar diffusion test; type: functional
Outline: (§2)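 Agar diffusion: yeasts grown on yeast peptone dextrose agar and fungi on potato dextrose agar. Wells are filled with […] of compound solution in DMSO at various concentrations, and the clear-zone diameter is measured. Bracketed values give the lowest concentration (mg/ml) that produces a zone >11 mm. A first screen is run at 50 mg/ml.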

Bacillus cereus [3] = experiment: Antibacterial activity against Bacillus cereus ATCC 11778 at 2 mg/ml after 24 hrs by agar diffusion test; type: functional, organism-based; outline: as §1
Bacillus subtilis [4] = experiment: Antibacterial activity against Bacillus subtilis ATCC 6633 at 50 mg/ml after 24 hrs by agar diffusion test; type: functional; conditions: ATCC 6633, 24 h, read-out: DIZ; outline: as §1
Micrococcus luteus [5] = experiment: Antibacterial activity against Sarcina lutea ATCC 9341 assessed as concentration required to produce >11 mm of zone of inhibition after 24 hrs by agar diffusion test; type: functional; outline: as §1
Micrococcus luteus [6] = experiment: Antibacterial activity against Sarcina lutea ATCC 9341 at 50 mg/ml after 24 hrs by agar diffusion test; type: functional; conditions: ATCC 9341, 24 h, read-out: DIZ
Outline: (§3)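 Agar diffusion: bacteria grown 24 h at 37 °C on nutrient agar. Wells in the agar are filled with […] of compound solution in DMSO at various concentrations. The diameter of the clear zone around the application point is measured. Bracketed values give the lowest concentration (mg/ml) that produces a zone >11 mm. A first screen is run at 50 mg/ml.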

Bacillus subtilis [7] = experiment: Antibacterial activity against Bacillus subtilis ATCC 6633 assessed as concentration required to produce >11 mm of zone of inhibition after 24 hrs by agar diffusion test; type: functional; outline: as §1
Acinetobacter johnsonii [8] = experiment: Antibacterial activity against Acinetobacter johnsonii ATCC 17909 at 2 mg/ml after 24 hrs by agar diffusion test; type: functional; outline: as §1
Bacillus mycoides [9] = experiment: Antibacterial activity against Bacillus mycoides DSMZ 274 at 50 mg/ml after 24 hrs by agar diffusion test; type: functional; conditions: DSMZ 274, 24 h, read-out: DIZ; outline: as §1
Bacillus [10] = experiment: Antibacterial activity against Bacillus idosus B 241 at 2 mg/ml after 24 hrs by agar diffusion test; type: functional, organism-based; outline: as §1
Bacillus [11] = experiment: Antibacterial activity against Bacillus idosus B 241 assessed as concentration required to produce >11 mm of zone of inhibition after 24 hrs by agar diffusion test; type: functional; outline: as §1
[12] = test system: Mycobacterium tuberculosis; experiment: Antimycobacterial activity against Mycobacterium tuberculosis H37Rv after 45 days; type: functional
Outline: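 Canetti proportion method. Compound in DMSO is added to Löwenstein–Jensen egg medium before coagulation (30 min, 85 °C), tested at three levels plus a lower one where needed. Tubes are inoculated with H37Rv at 10⁵ cells/ml and incubated 45 days at 37 °C. Colony counts versus drug-free control give percentage inhibition.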

Penicillium chrysogenum [13] = experiment: Antifungal activity against Penicillium chrysogenum CECT 2802 at 2 mg/ml after 72 hrs by agar diffusion test; type: functional, organism-based; outline: as §2
Candida tropicalis [14] = experiment: Antifungal activity against Candida tropicalis ATCC 20336 at 50 mg/ml after 72 hrs by agar diffusion test; type: functional; conditions: ATCC 20336, 72 h, read-out: DIZ; outline: as §2
Bacillus mycoides [15] = experiment: Antibacterial activity against Bacillus mycoides DSMZ 274 at 2 mg/ml after 24 hrs by agar diffusion test; type: functional, organism-based; outline: as §1
Staphylococcus aureus [16] = experiment: Antibacterial activity against Staphylococcus aureus NRRL B 313 assessed as concentration required to produce >11 mm of zone of inhibition after 24 hrs by agar diffusion test; type: functional; outline: as §3
Candida tropicalis [17] = experiment: Antifungal activity against Candida tropicalis ATCC 20336 at 2 mg/ml after 72 hrs by agar diffusion test; type: functional, organism-based; outline: as §2
Saccharomyces cerevisiae [18] = experiment: Antifungal activity against Saccharomyces cerevisiae ATCC 9763 at 2 mg/ml after 72 hrs by agar diffusion test; type: functional, organism-based; outline: as §2
Saccharomyces cerevisiae [19] = experiment: Antifungal activity against Saccharomyces cerevisiae ATCC 9763 at 50 mg/ml after 72 hrs by agar diffusion test; type: functional; conditions: ATCC 9763, 72 h, read-out: DIZ; outline: as §2
Priestia megaterium [20] = experiment: Antibacterial activity against Bacillus megaterium NRRL 1353895 assessed as concentration required to produce >11 mm of zone of inhibition after 24 hrs by agar diffusion test; type: functional; outline: as §1
Micrococcus luteus [21] = experiment: Antibacterial activity against Sarcina lutea ATCC 9341 at 2 mg/ml after 24 hrs by agar diffusion test; type: functional, organism-based; outline: as §1
Penicillium chrysogenum [22] = experiment: Antifungal activity against Penicillium chrysogenum CECT 2802 assessed as concentration required to produce >11 mm of zone of inhibition after 72 hrs by agar diffusion test; type: functional; outline: as §2
Bacillus mycoides [23] = experiment: Antibacterial activity against Bacillus mycoides DSMZ 274 assessed as concentration required to produce >11 mm of zone of inhibition after 24 hrs by agar diffusion test; type: functional; outline: as §1
Acinetobacter johnsonii [24] = experiment: Antibacterial activity against Acinetobacter johnsonii ATCC 17909 assessed as concentration required to produce >11 mm of zone of inhibition after 24 hrs by agar diffusion test; type: functional; outline: as §1
Saccharomyces cerevisiae [25] = experiment: Antifungal activity against Saccharomyces cerevisiae ATCC 9763 assessed as concentration required to produce >11 mm of zone of inhibition after 72 hrs by agar diffusion test; type: functional; outline: as §2
Bacillus subtilis [26] = experiment: Antibacterial activity against Bacillus subtilis ATCC 6633 at 2 mg/ml after 24 hrs by agar diffusion test; type: functional, organism-based; outline: as §1
Acinetobacter johnsonii [27] = experiment: Antibacterial activity against Acinetobacter johnsonii ATCC 17909 at 50 mg/ml after 24 hrs by agar diffusion test; type: functional; conditions: ATCC 17909, 24 h, read-out: DIZ; outline: as §1
Staphylococcus aureus [28] = experiment: Antibacterial activity against Staphylococcus aureus NRRL B 313 at 50 mg/ml after 24 hrs by agar diffusion test; type: functional; conditions: NRRL B 313, 24 h, read-out: DIZ; outline: as §3
Micrococcus luteus [29] = experiment: Antibacterial activity against Micrococcus luteus ATCC 9631 at 2 mg/ml after 24 hrs by agar diffusion test; type: functional, organism-based; outline: as §1
Micrococcus luteus [30] = experiment: Antibacterial activity against Micrococcus luteus ATCC 9631 assessed as concentration required to produce >11 mm of zone of inhibition after 24 hrs by agar diffusion test; type: functional; outline: as §1
Staphylococcus aureus [31] = experiment: Antibacterial activity against Staphylococcus aureus NRRL B 313 at 2 mg/ml after 24 hrs by agar diffusion test; type: functional, organism-based; outline: as §3
Micrococcus luteus [32] = experiment: Antibacterial activity against Micrococcus luteus ATCC 9631 at 50 mg/ml after 24 hrs by agar diffusion test; type: functional; conditions: ATCC 9631, 24 h, read-out: DIZ; outline: as §1
Bacillus cereus [33] = experiment: Antibacterial activity against Bacillus cereus ATCC 11778 assessed as concentration required to produce >11 mm of zone of inhibition after 24 hrs by agar diffusion test; type: functional; outline: as §1
Penicillium chrysogenum [34] = experiment: Antifungal activity against Penicillium chrysogenum CECT 2802 at 50 mg/ml after 72 hrs by agar diffusion test; type: functional; conditions: CECT 2802, 72 h, read-out: DIZ; outline: as §2
Bacillus cereus [35] = experiment: Antibacterial activity against Bacillus cereus ATCC 11778 at 50 mg/ml after 24 hrs by agar diffusion test; type: functional; conditions: ATCC 11778, 24 h, read-out: DIZ; outline: as §1
Priestia megaterium [36] = experiment: Antibacterial activity against Bacillus megaterium NRRL 1353895 at 2 mg/ml after 24 hrs by agar diffusion test; type: functional, organism-based; outline: as §1
Bacillus [37] = experiment: Antibacterial activity against Bacillus idosus B 241 at 50 mg/ml after 24 hrs by agar diffusion test; type: functional; conditions: B 241, 24 h, read-out: DIZ; outline: as §1
Escherichia coli [38] = experiment: Antibacterial activity against Escherichia coli ATCC 8739 at 2 mg/ml after 24 hrs by agar diffusion test; type: functional, organism-based; outline: as §1
Escherichia coli [39] = experiment: Antibacterial activity against Escherichia coli ATCC 8739 at 50 mg/ml after 24 hrs by agar diffusion test; type: functional; conditions: ATCC 8739, 24 h, read-out: DIZ; outline: as §1
Escherichia coli [40] = experiment: Antibacterial activity against Escherichia coli ATCC 8739 assessed as concentration required to produce >11 mm of zone of inhibition after 24 hrs by agar diffusion test; type: functional; outline: as §1

| Compound | zone of inhibition at 50000 µg/mL (Priestia megaterium [1]) [mm] | Activity (Candida tropicalis [2]) [mg/mL] | diameter of the inhibition zone (DIZ) (Bacillus cereus [3]) | zone of inhibition at 50000 µg/mL (Bacillus subtilis [4]) [mm] | Activity (Micrococcus luteus [5]) [mg/mL] | zone of inhibition at 50000 µg/mL (Micrococcus luteus [6]) [mm] | Activity (Bacillus subtilis [7]) [mg/mL] | diameter of the inhibition zone (DIZ) (Acinetobacter johnsonii [8]) | zone of inhibition at 50000 µg/mL (Bacillus mycoides [9]) [mm] | diameter of the inhibition zone (DIZ) (Bacillus [10]) | Activity (Bacillus [11]) [mg/mL] | MIC [12] [µM] | diameter of the inhibition zone (DIZ) (Penicillium chrysogenum [13]) | zone of inhibition at 50000 µg/mL (Candida tropicalis [14]) [mm] | diameter of the inhibition zone (DIZ) (Bacillus mycoides [15]) | Activity (Staphylococcus aureus [16]) [mg/mL] | diameter of the inhibition zone (DIZ) (Candida tropicalis [17]) | diameter of the inhibition zone (DIZ) (Saccharomyces cerevisiae [18]) | zone of inhibition at 50000 µg/mL (Saccharomyces cerevisiae [19]) [mm] | Activity (Priestia megaterium [20]) [mg/mL] | further results |
| --- | --- | --- | --- | --- | --- | --- | --- | --- | --- | --- | --- | --- | --- | --- | --- | --- | --- | --- | --- | --- | --- |
| CC[C@H](CO)NCc1c2ccccc2cc2ccccc12 | 20 | 0.0125 | inactive | 18 | 0.3 | 18 | 0.3 | inactive | 20 | inactive | 1.25 | 17.9 (≈ 5 µg/mL) | inactive | 31 | inactive | 0.03 | inactive | inactive | 32 | 0.6 | diameter of the inhibition zone (DIZ) (Micrococcus luteus [21]): inactive; Activity (Penicillium chrysogenum [22]): 0.06 mg/mL; Activity (Bacillus mycoides [23]): 0.6 mg/mL; Activity (Acinetobacter johnsonii [24]): 0.6 mg/mL; Activity (Saccharomyces cerevisiae [25]): 0.0125 mg/mL; diameter of the inhibition zone (DIZ) (Bacillus subtilis [26]): inactive; zone of inhibition at 50000 µg/mL (Acinetobacter johnsonii [27]): 17 mm; zone of inhibition at 50000 µg/mL (Staphylococcus aureus [28]): 19 mm; diameter of the inhibition zone (DIZ) (Micrococcus luteus [29]): inactive; Activity (Micrococcus luteus [30]): 0.3 mg/mL; diameter of the inhibition zone (DIZ) (Staphylococcus aureus [31]): inactive; zone of inhibition at 50000 µg/mL (Micrococcus luteus [32]): 19 mm; Activity (Bacillus cereus [33]): 0.3 mg/mL; zone of inhibition at 50000 µg/mL (Penicillium chrysogenum [34]): 16 mm; zone of inhibition at 50000 µg/mL (Bacillus cereus [35]): 19 mm; diameter of the inhibition zone (DIZ) (Priestia megaterium [36]): inactive; zone of inhibition at 50000 µg/mL (Bacillus [37]): 19 mm; diameter of the inhibition zone (DIZ) (Escherichia coli [38]): inactive; zone of inhibition at 50000 µg/mL (Escherichia coli [39]): 12 mm |
| CC[C@H](COC(C)=O)N1C(=O)C=CC1=O | 40 | 0.006 | inactive | 40 | 0.06 | 38 | 0.06 | inactive | 38 | inactive | 0.06 | 23.7 (≈ 5 µg/mL) | inactive | > 40 | inactive | 0.06 | inactive | inactive | > 40 | 0.06 | diameter of the inhibition zone (DIZ) (Micrococcus luteus [21]): inactive; Activity (Penicillium chrysogenum [22]): 0.0125 mg/mL; Activity (Bacillus mycoides [23]): 0.06 mg/mL; Activity (Acinetobacter johnsonii [24]): 0.06 mg/mL; Activity (Saccharomyces cerevisiae [25]): 0.006 mg/mL; diameter of the inhibition zone (DIZ) (Bacillus subtilis [26]): inactive; zone of inhibition at 50000 µg/mL (Acinetobacter johnsonii [27]): 39 mm; Activity (Escherichia coli [40]): 1.25 mg/mL; zone of inhibition at 50000 µg/mL (Staphylococcus aureus [28]): > 40 mm; diameter of the inhibition zone (DIZ) (Micrococcus luteus [29]): inactive; Activity (Micrococcus luteus [30]): 0.3 mg/mL; diameter of the inhibition zone (DIZ) (Staphylococcus aureus [31]): inactive; zone of inhibition at 50000 µg/mL (Micrococcus luteus [32]): 38 mm; Activity (Bacillus cereus [33]): 0.0125 mg/mL; zone of inhibition at 50000 µg/mL (Penicillium chrysogenum [34]): > 40 mm; zone of inhibition at 50000 µg/mL (Bacillus cereus [35]): 40 mm; diameter of the inhibition zone (DIZ) (Priestia megaterium [36]): inactive; zone of inhibition at 50000 µg/mL (Bacillus [37]): 35 mm; diameter of the inhibition zone (DIZ) (Escherichia coli [38]): inactive; zone of inhibition at 50000 µg/mL (Escherichia coli [39]): 29 mm |
